Screening results from PubChem BioAssay.
This is a sample that favours compounds with a hit; in the whole collection about 2.4% have one here.
b-catenin transl = modulators of beta-catenin nuclear translocation, primary screen, imaging, HeLa cells, immunofluorescence, high-content. hit rate 0.3% among 190,000. nuclear translocation activity, % at 5 µM;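 active = nuclear translocation activity above 50% at 5 µM, with a well cell count of 50 or more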;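 note: per-cell ratio of nuclear to cytoplasmic median beta-catenin stain intensity; plate controls were DMSO negative control for no effect and GSK-3 inhibitor IX positive control for full effect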
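System: HeLa cells, endogenous beta-catenin; compound dosing: 5 µM primary single dose, 0.1% DMSO, 0.02–20 µM confirmation series; incubation: 24 h compound exposure at 37°C, 5% CO2; signal: beta-catenin immunofluorescence imaging with DAPI; evaluation: % activation, nuclear-to-cytoplasmic median beta-catenin signal ratio per cell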
STAT3 act-1 = IL-6 driven STAT3 reporter potentiators, primary screen, U3A cells, luciferase, luminescence, MLSCN library. IL-6 STAT3-luciferase reporter; 100% = signal with IL-6 EC80 alone. activation (% of control), % at 5.6 µM. hit rate 0.91% among 190,000. AID 871, 2007;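 active = activation above the screen-wide mean of compound activation plus 3 SD, cut at about 130% in these data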;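 note: 0% = background luminescence of wells with medium and substrate only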
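Material: human U3A cells carrying STAT3-luciferase construct. Measured by: reporter luminescence signal. Timing: compound 1 h, then IL-6 6 h at 37 °C.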
STAT1 inh = STAT1 signaling inhibitors, primary screen, cell-based, HTS, luciferase reporter. NIH 3T3 STAT1-luciferase reporter, IFN-gamma, luminescence. hit rate 0.35% among 200,000. inhibition, % at 5.5 µM;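 active = inhibition above a set limit, the mean inhibition across all tested compounds plus 3 SD, cut at about 34% in these data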;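 note: 0% = IFN-gamma with DMSO and 100% = IFN-gamma with 300 µM nifuroxazide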
STAT3 inh = IL-6 driven STAT3 reporter inhibitors, primary screen, U3A cells, luciferase, luminescence, MLSCN library. IL-6 STAT3-luciferase reporter; host cell line lacks STAT1. inhibition, % at 5.5 µM. hit rate 0.89% among 190,000. AID 862, 2007;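 active = inhibition above the mean inhibition across all screened compounds plus 3 SD, cut at about 44% in these data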;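 note: 0% = DMSO only wells and 100% = 100 µM nifuroxazide control wells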
MT stabilizer = microtubule stabilizers in HeLa cells, primary screen, imaging, high-content imaging. % tubulin-high responders, % at 10 µM. HeLa tubulin immunostaining HCS, 24 h; share of cells brighter than vehicle mean+2SD. hit rate 0.83% among 200,000;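 active = plate Z-score above 3 for both tubulin-high and condensed-nucleus cell shares, with cell loss under 80%, at 10 µM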;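 note: anti alpha tubulin signal scored within the nucleus-defined area of each cell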
STAT3 act-2 = STAT3 reporter potentiators, retest of hits, confirmation, U3A cells, luciferase, luminescence | shares compounds with STAT3 act-1 | IL-6 potentiation; U3A cells lack STAT1; 100 means same as IL-6 alone | potentiation (% of control), % at 5.7 µM | hit rate 64% among 1,200 | AID 1267, 2008;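 active = percent activation of the STAT3 luciferase reporter above a set limit taken from the earlier primary screen, cut at about 130% in these data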;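 note: 0% = background signal of medium plus substrate and 100% = median of IL-6 with DMSO wells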
NFkB act 2 = NF-kB reporter activators in human cells, counter-screen for STAT3 activator project; shares compounds with STAT3 act-1; NF-kappaB reporter activation; activation (% of control), % at 5.7 µM; hit rate 11% among 1,200; in the data active = activation above about 120%;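 note: reporter induced by TNF-alpha stimulation; 100% = median of stimulated DMSO wells and 0% = no signal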
STAT1 act = STAT1 reporter activators, IFN-gamma induced, counter-screen for STAT3 activator project, cell-based, NIH 3T3, luciferase luminescence; shares compounds with STAT3 act-1; AID 1318, 2008; activation (% of control), % at 5.7 µM; NIH 3T3 STAT1-luciferase reporter; hit rate 13% among 1,200;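 active = activation above the solvent-only control well mean plus 3 SD, set per screening run, cut at about 120% in these data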;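 note: 100% = IFN-gamma with DMSO median signal so 100% means no change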
* marks the source's active call; other numbers are inactive results; x = no result given.

SMILES	b-catenin transl	STAT3 act-1	STAT1 inh	STAT3 inh	MT stabilizer	STAT3 act-2	NFkB act 2	STAT1 act
Cc1cccc(NC(=O)CSc2nc3c([nH]c4ccccc43)c(=O)n2C)c1	4	146*	19	-40	2	135*	95	87
O=C(c1ccc(Cl)cc1)N(Cc1ccccc1F)N1C(=O)CCCC1=O	0	94	3	10	5	x	x	x
CC(=O)c1cc(C(=O)N2CCc3c([nH]c4ccccc34)C2C2CCCCC2)[nH]n1 (stereo unspecified)	0	157*	0	-56	4	155*	104	96
CC(=O)c1ccc(NC(=O)c2ccc(S(=O)(=O)N3CCCC3)cc2)cc1	-3	92	1	12	2	x	x	x
S=C1NC2(CCCCC2)Nc2ccccc21	0	138*	9	-42	2	121	96	92
CC(=O)Nc1nc(-c2ccc(Cl)cc2)nc(C)c1C(C)=O	-1	137*	12	-42	2	122	103	96
N/C(=N\OC(=O)c1cccc2ccccc12)c1ccc(Br)cc1	0	139*	3	-46	2	135*	107	106
COc1ccc(/C(N)=N/OC(=O)c2cccc([N+](=O)[O-])c2)cc1	x	127	-3	-37	3	x	x	x
O=C(NCCC(=O)N1CCN(c2ncccn2)CC1)c1ccccc1	0	139*	-12	-42	5	102	105	99
CCN(CC(=O)Nc1ccc(N2CCOCC2)cc1)C(=O)COc1ccccc1OC	-5	108	-15	-4	2	x	x	x
CC(=O)NC1(NC(C)=O)CCN(C)CC1	-1	104	-1	0	3	x	x	x
O=C(c1ccc(F)cc1)N1CCN2C(=O)c3ccccc3C12c1ccc(Cl)cc1 (stereo unspecified)	-3	204*	27	-97	3	146*	116	97
COC(=O)c1ccc(Oc2nc(C)cc(Oc3ccccc3)n2)cc1	-2	103	2	-4	3	x	x	x
Brc1ccccc1C1=Nn2c(nnc2-c2ccccc2)SC1	x	137*	5	-38	1	140*	101	91
O=c1[nH]c(SCc2cccc(Cl)c2)nc2[nH]ncc12	0	97	1	11	3	x	x	x
CC1(C)Cc2nc3sc4c(SCC(=O)O)ncnc4c3cc2CO1	0	x	x	x	x	x	x	x
O=C(CCOc1ccc(F)cc1)Nc1nccs1	1	x	x	x	x	x	x	x
COc1ccc(S(=O)(=O)N2CCC(CN3C(=O)c4cccc5cccc(c45)C3=O)CC2)cc1	1	152*	-4	-66	3	135*	107	123*
CN(C(=S)NCCN1CCOCC1)C(c1ccccc1)c1ccccc1	4	107	2	0	7	x	x	x
COc1ccccc1-c1nnc2n1N=C(c1ccc(O)c(O)c1)CS2	41	136*	3	-38	21*	127	160*	125*
O=C(O)c1cc(-c2c[nH]c3ccccc23)nc2ccc3ccccc3c12	2	142*	11	-49	5	163*	112	100
COC(=O)c1cn(C(=O)/C=C/c2ccc(OC)c(OC)c2)c2ccccc12	2	103	-4	4	7	x	x	x
O=C(NCCC(=O)N1CCN(c2ncccn2)CC1)c1ccccc1Cl	x	110	-5	-14	1	x	x	x
Cc1ccc(S(=O)(=O)Nc2ccc(Oc3cccnc3)nc2)cc1	-2	x	x	x	x	x	x	x
O=c1cc(CSc2nnc(COc3cccc4ccccc34)o2)c2ccccc2[nH]1	0	x	x	x	x	x	x	x
